Laboratory results taken from ChEMBL document CHEMBL1687745 (Antimicrob Agents Chemother, 2009).
Values after ≈ are worked out from the molar mass of the structure shown. Active and inactive are the calls of the source. The calls are words filed in the database; no cut-off is given here.

Tests used:
Bacillus subtilis [1] = assay: Inhibition of DNA synthesis in Bacillus subtilis BD54 at 5 X MIC by [3H]thymidine incorporation assay; format: functional, organism-based
How it was run: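 Precursors were [methyl-3H]thymidine (DNA), [5-3H]uridine (RNA), L-[4,5-3H]leucine (protein) and N-acetyl-D-[1-3H]glucosamine (cell wall). Samples taken over time, precipitated with equal volume of ice-cold 20% TCA, filtered on glass fibre, and counted. cpm plotted against time.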

Bacillus subtilis [2] = assay: Effect on bacterial membrane permeability in Bacillus subtilis BD54 upto 10 times MIC using DiSC3 fluorescent dye staining based fluorimetric assay; format: functional, organism-based
How it was run: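 B. subtilis BD54 grown in LB to OD600 0.4–0.5, washed, and resuspended to OD600 0.1 in 5 mM HEPES pH 7.4 with 20 mM glucose. Loaded with 1 µM DiSC3(5) for 10 min at room temperature, then 100 mM KCl added. […] Fluorescence read at 5 min (ex 622, em 670 nm). DNP 200 µg/ml positive control; mean ± SD of 8 wells.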

Bacillus anthracis [3] = assay: Protection against Bacillus anthracis Sterne spores induced cell death in mouse J774A1 cells assessed as live viable cells at 10 uM by Sytox green dye staining assay relative to untreated control; format: functional, J774.A1
Bacillus anthracis [4] = assay: microbe, parasite or virus in culture; settings: Ames
Staphylococcus aureus [5] = assay: Antimicrobial activity against methicillin-resistant Staphylococcus aureus clinical isolate by broth microdilution method; format: functional
Enterococcus faecalis [6] = assay: Antimicrobial activity against Enterococcus faecalis 29212 clinical isolate by broth microdilution method; format: functional
Enterococcus faecalis [7] = assay: Antimicrobial activity against Enterococcus faecalis clinical isolate by broth microdilution method; format: functional
How it was run: (§1)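 Broth microdilution. Log-phase cultures (5 × 10^5 CFU/ml) seeded in 96-well plates with compound from 0 to 20 µM or 1% DMSO control. Incubated at 37°C for 16 to 20 h. Growth read as absorbance at 600 nm.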

[8] = system: Mycolicibacterium smegmatis; assay: Antimicrobial activity against Mycobacterium smegmatis 19420 by broth microdilution method; format: functional; how it was run: as §1
[9] = Cytotoxicity against human HeLa cells after 3 days by MTS assay in presence of 10% fetal calf serum; format: cell-based
Bacillus anthracis [10] = assay: Antimicrobial activity against Bacillus anthracis Ames by broth microdilution method in presence of 10% fetal calf serum; format: functional
Bacillus anthracis [11] = assay: Antimicrobial activity against Bacillus anthracis Sterne vegetative cells by broth microdilution method; format: functional
Yersinia pestis = assay: Antimicrobial activity against Yersinia pestis by broth microdilution method; format: functional
Bacillus anthracis [12] = assay: microbe, parasite or virus in culture; settings: Ames; remark: listed apart in the source
Klebsiella pneumoniae = assay: Antimicrobial activity against Klebsiella pneumoniae 5657 by broth microdilution method; format: functional; how it was run: as §1
Enterococcus faecalis [13] = assay: Antimicrobial activity against vancomycin-resistant Enterococcus faecalis ATCC 51575 by broth microdilution method; format: functional
Brevibacillus brevis = assay: Antimicrobial activity against Bacillus brevis clinical isolate by broth microdilution method; format: functional; how it was run: as §1
Priestia megaterium = assay: Antimicrobial activity against Bacillus megaterium clinical isolate by broth microdilution method; format: functional
Bacillus licheniformis = assay: Antimicrobial activity against Bacillus licheniformis clinical isolate by broth microdilution method; format: functional
Staphylococcus aureus [14] = assay: Antibacterial activity against Staphylococcus aureus Smith infected in Swiss Webster mouse assessed as assessed as protection against microbe-induced mortality at 10 mg/kg, iv administered as single dose 15 mins post bacterial challenge measured 48 hrs post infection; format: functional
How it was run: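 Swiss Webster mice (n = 10/group) were challenged i.p. with 8.3 × 10^8 CFU. After 15 min they received a single i.v. dose in 10% dimethyl acetamide–5% dextrose in water (pH 4.0), alongside vehicle and daptomycin (10 mg/kg) controls. Survival was followed for 48 h.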

Burkholderia cepacia = assay: Antimicrobial activity against Burkholderia cepacia clinical isolate by broth microdilution method; format: functional; how it was run: as §1
Enterococcus faecium = assay: Antimicrobial activity against vancomycin-resistant Enterococcus faecium B42762 by broth microdilution method; format: functional
Bacillus anthracis [15] = assay: Inhibition of spore germination in Bacillus anthracis Sterne spores at MIC after 4 hrs; format: functional, organism-based
Burkholderia mallei = assay: Antimicrobial activity against Burkholderia mallei ATCC 23344 by broth microdilution method; format: functional
[16] = system: Mycolicibacterium smegmatis; assay: Antimicrobial activity against Mycobacterium smegmatis 35798 by broth microdilution method; format: functional; how it was run: as §1
Bacillus anthracis [17] = assay: Antibacterial activity against Bacillus anthracis Ames spores infected in C57BL/6 mouse assessed as mouse survival rate at 1 mg/kg, ip for 5 days every 6 hrs administered 6 hrs post bacterial challenge measured up to 20 days post infection; format: functional; settings: route intraperitoneal
Staphylococcus aureus [18] = assay: Antibacterial activity against MBX 1090 resistant Staphylococcus aureus NCTC8325 isolates selected on 10 to 12 days of serial passage through MBX 1090; format: functional
How it was run: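 Eight independent S. aureus NCTC8325 cultures were grown with compound at 0.125× to 128× MIC. Each day, cells were passaged from the highest-concentration well still showing >50% of untreated growth, for up to 20 days. Colonies isolated from resistant cultures were confirmed by MIC assay.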

Bacillus anthracis [19] = assay: Antimicrobial activity against Bacillus anthracis Vollum clinical isolate by broth microdilution method; format: functional
Bacillus subtilis [20] = assay: Antimicrobial activity against Bacillus subtilis clinical isolate by broth microdilution method; format: functional
Bacillus pumilus = assay: Antimicrobial activity against Bacillus pumilus clinical isolate by broth microdilution method; format: functional; how it was run: as §1
Bacillus anthracis [21] = assay: Antimicrobial activity against Bacillus anthracis Sterne spores by broth microdilution method; format: functional
Bacillus anthracis [22] = assay: Protection against Bacillus anthracis Sterne spores induced cell death in mouse J774A1 cells assessed as dead cells at 10 uM by Sytox green dye staining assay relative to untreated control; format: functional, J774.A1
Staphylococcus aureus [23] = assay: Antimicrobial activity against methicillin-resistant Staphylococcus aureus 1094 by broth microdilution method; format: functional
HeLa = assay: Effect on cell membrane integrity in human HeLa cells assessed as lactate dehydrogenase release at 32 times MIC against Staphylococcus aureus by CytoTox ONE homogenous membrane integrity assay; format: cell-based
How it was run: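 Confluent HeLa cells in DMEM treated for 1 h with a range of compound concentrations, 1% DMSO final. […] LDH activity in the supernatant measured by a membrane-integrity kit.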

[24] = system: Mycolicibacterium smegmatis; assay: Antimicrobial activity against Mycobacterium smegmatis 700009 by broth microdilution method; format: functional; how it was run: as §1
[25] = system: Burkholderia thailandensis; assay: Antimicrobial activity against Burkholderia thailandensis by broth microdilution method; format: functional
[26] = system: Burkholderia pseudomallei; assay: Antimicrobial activity against Burkholderia pseudomallei DD503 by broth microdilution method; format: functional
Pseudomonas aeruginosa = assay: Antimicrobial activity against Pseudomonas aeruginosa PAO1 by broth microdilution method; format: functional; how it was run: as §1
Escherichia coli = assay: Antimicrobial activity against Escherichia coli J53 clinical isolate by broth microdilution method; format: functional
Staphylococcus aureus [27] = assay: Antimicrobial activity against Staphylococcus aureus ATCC 25923 by broth microdilution method; format: functional; how it was run: as §1
Staphylococcus aureus [28] = assay: Antimicrobial activity against Staphylococcus aureus by broth microdilution method; format: functional; how it was run: as §1

Structure (SMILES): C(=C\c1cc2ccc(C3=NCCN3)cc2[nH]1)/c1cc2ccc(C3=NCCN3)cc2[nH]1
- inhibition (Bacillus subtilis [1]): Active
- Activity (Bacillus subtilis [2]): Active
- Activity (Bacillus anthracis [3]): 73%
- MIC (Bacillus anthracis [4]): 0.2 µg/mL (≈ 0.507 µM)
- MIC (Staphylococcus aureus [5]): 2.3 µg/mL (≈ 5.83 µM)
- MIC (Enterococcus faecalis [6]): 0.3 µg/mL (≈ 0.76 µM)
- MIC (Enterococcus faecalis [7]): 0.6 µg/mL (≈ 1.52 µM)
- MIC [8]: 0.2 µg/mL (≈ 0.507 µM)
- CC50 at 72 h [9]: 10 µg/mL
- MIC (Bacillus anthracis [10]): 0.6 µg/mL
- MIC (Bacillus anthracis [11]): 1.2 µg/mL (≈ 3.04 µM)
- MIC (Yersinia pestis): 13 µg/mL (≈ 33 µM)
- MBC (Bacillus anthracis [12]): 2.3 µg/mL (≈ 5.83 µM)
- MIC (Bacillus anthracis [12]): 0.6 µg/mL (≈ 1.52 µM)
- MIC (Klebsiella pneumoniae): 1.3 µg/mL (≈ 3.3 µM)
- MIC (Enterococcus faecalis [13]): 0.6 µg/mL (≈ 1.52 µM)
- MIC (Brevibacillus brevis): 0.6 µg/mL (≈ 1.52 µM)
- MIC (Priestia megaterium): 0.6 µg/mL (≈ 1.52 µM)
- MIC (Bacillus licheniformis): 2.3 µg/mL (≈ 5.83 µM)
- survival at 10 mg/kg (Staphylococcus aureus [14]): 80%
- MIC (Burkholderia cepacia): 19 µg/mL (≈ 48.2 µM)
- MIC (Enterococcus faecium): 0.3 µg/mL (≈ 0.76 µM)
- inhibition (Bacillus anthracis [15]): inactive
- MIC (Burkholderia mallei): 1.6 µg/mL (≈ 4.06 µM)
- MIC [16]: 0.1 µg/mL (≈ 0.253 µM)
- survival at 1 mg/kg (Bacillus anthracis [17]): 100%
- MIC (Staphylococcus aureus [18]): 16 µg/mL (≈ 40.6 µM)
- MBC (Bacillus anthracis [19]): 1.2 µg/mL (≈ 3.04 µM)
- MIC (Bacillus anthracis [19]): 0.6 µg/mL (≈ 1.52 µM)
- MIC (Bacillus subtilis [20]): 0.3 µg/mL (≈ 0.76 µM)
- MIC (Bacillus pumilus): 0.2 µg/mL (≈ 0.507 µM)
- MIC (Bacillus anthracis [21]): 0.3 µg/mL (≈ 0.76 µM)
- Activity (Bacillus anthracis [22]): 27%
- MIC (Staphylococcus aureus [23]): 0.6 µg/mL (≈ 1.52 µM)
- Activity (HeLa): Non-toxic
- MIC [24]: 0.2 µg/mL (≈ 0.507 µM)
- MIC [25]: 19 µg/mL (≈ 48.2 µM)
- MIC [26]: 3.1 µg/mL (≈ 7.86 µM)
- MIC (Pseudomonas aeruginosa): 25 µg/mL (≈ 63.4 µM)
- MIC (Escherichia coli): 0.6 µg/mL (≈ 1.52 µM)
- MIC (Staphylococcus aureus [27]): 0.9 µg/mL (≈ 2.28 µM)
- MIC (Staphylococcus aureus [28]): 1.2 µg/mL (≈ 3.04 µM)
